The values that follow come from ChEMBL document CHEMBL4321796, “Proteolysis Targeting Chimeras for the Selective Degradation of Mcl-1/Bcl-2 Derived from Nonselective Target Binding Ligands” (J Med Chem, 2019).

In assay [1] the target is T1, Protein cereblon/Apoptosis regulator Bcl-2 (Homo sapiens, UniProt P10415+Q96SW2). Put plainly: Induction of CRBN-mediated Bcl-2 degradation in human HeLa cells assessed as relative abundance at 10 uM after 12 hrs by Western blot analysis (reference value: 1). The class given is cell-based. On the technique in general: Immunoblotting shows a protein as a band on a membrane.
T1 sequence (P10415 whole entry, looked up): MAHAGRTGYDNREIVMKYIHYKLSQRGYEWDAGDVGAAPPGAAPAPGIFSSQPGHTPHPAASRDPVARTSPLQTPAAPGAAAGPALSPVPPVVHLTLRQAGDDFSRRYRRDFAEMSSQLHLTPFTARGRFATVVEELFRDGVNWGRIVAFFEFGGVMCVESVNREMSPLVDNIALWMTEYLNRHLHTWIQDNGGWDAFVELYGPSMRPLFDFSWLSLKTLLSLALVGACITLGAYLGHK
T1 sequence (Q96SW2 whole entry, looked up): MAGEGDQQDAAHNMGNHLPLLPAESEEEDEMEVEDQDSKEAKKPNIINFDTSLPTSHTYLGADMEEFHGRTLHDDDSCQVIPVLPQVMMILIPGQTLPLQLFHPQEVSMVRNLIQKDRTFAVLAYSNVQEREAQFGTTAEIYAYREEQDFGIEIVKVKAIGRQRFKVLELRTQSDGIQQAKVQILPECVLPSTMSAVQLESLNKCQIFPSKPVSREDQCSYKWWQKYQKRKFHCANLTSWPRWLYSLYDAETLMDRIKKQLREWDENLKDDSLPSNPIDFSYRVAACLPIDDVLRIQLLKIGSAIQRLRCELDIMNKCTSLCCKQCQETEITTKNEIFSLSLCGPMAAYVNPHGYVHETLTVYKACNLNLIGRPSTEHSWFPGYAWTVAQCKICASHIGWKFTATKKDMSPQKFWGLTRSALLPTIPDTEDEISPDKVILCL

Assay [2] concerns the target Apoptosis regulator Bcl-2 (Homo sapiens, UniProt P10415). Kind of assay: Inhibition of biotinylated Bim peptide (81 to 106 residues) binding to His-tagged human Bcl-2 expressed in Escherichia coli BL21 (DE3) cells preincubated for 1 hr followed by biotinylated Bim peptide addition measured after 2 hrs by ELISA. The gist of the method:
(§1)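 Inhibitor serially diluted (100–0.1 µM) from 10 mM DMSO stock, preincubated 1 h with 200 nM His-tagged protein in PBS (final DMSO 4%), then added 2 h to streptavidin plates holding biotin-Bim (plated at 0.09 mg/mL). Incubations at 4 °C. Detection with HRP anti-His, TMB 30 min, H2SO4 stop, A450. IC50 averaged from three independent experiments, with SD.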
A general note: In an ELISA, binding on a coated surface is turned into a signal by an enzyme label.

The target of assay [3] is T2, Protein cereblon/Induced myeloid leukemia cell differentiation protein Mcl-1 (Homo sapiens, UniProt Q07820+Q96SW2). Kind of assay: Induction of CRBN-mediated Mcl-1 degradation in human HeLa cells assessed as relative abundance at 10 uM after 12 hrs by Western blot analysis (reference value: 1). Format: cell-based.
T2 sequence (Q07820 whole entry, looked up, the tested form may be a part): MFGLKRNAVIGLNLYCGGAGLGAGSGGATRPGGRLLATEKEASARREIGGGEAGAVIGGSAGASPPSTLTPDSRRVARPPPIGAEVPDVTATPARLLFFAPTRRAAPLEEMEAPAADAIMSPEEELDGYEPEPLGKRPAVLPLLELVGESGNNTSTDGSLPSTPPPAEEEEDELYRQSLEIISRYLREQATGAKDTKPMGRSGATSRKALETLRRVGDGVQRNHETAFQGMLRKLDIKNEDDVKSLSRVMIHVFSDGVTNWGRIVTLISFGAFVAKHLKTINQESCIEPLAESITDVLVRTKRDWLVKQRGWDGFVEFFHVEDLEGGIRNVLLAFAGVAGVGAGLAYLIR
T2 sequence (Q96SW2 whole entry, looked up, the tested form may be a part): as the sequence (Q96SW2 whole entry, looked up) above
Assay [4] concerns the target Induced myeloid leukemia cell differentiation protein Mcl-1 (Homo sapiens, UniProt Q07820). Kind of assay: Inhibition of biotinylated Bim peptide (81 to 106 residues) binding to His-tagged human Mcl-1 expressed in Escherichia coli BL21 (DE3) cells preincubated for 1 hr followed by biotinylated Bim peptide addition measured after 2 hrs by ELISA. The gist of the method: as §1

Assay [5] has as its target T2, Protein cereblon/Induced myeloid leukemia cell differentiation protein Mcl-1. Put plainly: Induction of CRBN-mediated Mcl-1 degradation in human HeLa cells assessed as relative abundance at 1 uM after 12 hrs by Western blot analysis (reference value: 1). Format: cell-based.
For assay [6], the target named is T1, Protein cereblon/Apoptosis regulator Bcl-2. Kind of assay: Induction of CRBN-mediated Bcl-2 degradation in human HeLa cells assessed as relative abundance at 1 uM after 12 hrs by Western blot analysis (reference value: 1). The class given is cell-based.
Assay [7] addresses T2, Protein cereblon/Induced myeloid leukemia cell differentiation protein Mcl-1. Kind of assay: Induction of CRBN-mediated Mcl-1 degradation in human HeLa cells assessed as formation of ubiquitin adducts of Mcl-1 at 1 to 10 uM after 12 hrs by Western blot analysis. The class given is cell-based.
Assay [8] shares this target. Put plainly: Induction of CRBN-mediated Mcl-1 degradation in human HeLa cells at 10 uM after 12 hrs by Western blot analysis relative to control. The class given is cell-based.
Assay [9] deals with T1, Protein cereblon/Apoptosis regulator Bcl-2. Put plainly: Induction of CRBN-mediated Bcl-2 degradation in human HeLa cells at 10 uM after 12 hrs by Western blot analysis relative to control. The class given is cell-based.
The target of assay [10] is T2, Protein cereblon/Induced myeloid leukemia cell differentiation protein Mcl-1. Put plainly: Protac activity at CRBN/Mcl-1 in human HeLa cell lysates assessed as ternary complex formation by Western blot analysis based pull-down assay. The class given is subcellular. To be noted: Lysate. Put shortly:
(§2)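 HeLa lysate (25×10^6 cells, 1% Triton X-100 IP buffer), 1 mg total protein, incubated overnight with 1 µg CRBN antibody across a compound concentration gradient. Capture on protein A+G agarose, three Triton washes, boiled in loading buffer. Mcl-1, Bcl-2 and CRBN detected by immunoblotting. n=3 independent samples.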

Assay [11] has as its target T1, Protein cereblon/Apoptosis regulator Bcl-2. Put plainly: Protac activity at CRBN/Bcl-2 in human HeLa cell lysates assessed as ternary complex formation by Western blot analysis based pull-down assay. Format: subcellular. The note with it: Lysate. Put shortly: as §2
Assay [12] shares this target. Kind of assay: Induction of CRBN-mediated Bcl-2 degradation in human HeLa cells assessed as reduction in Bcl-2 level at 10 uM after 12 hrs by Western blot analysis. The class given is cell-based.
Assay [13] addresses T2, Protein cereblon/Induced myeloid leukemia cell differentiation protein Mcl-1. Kind of assay: Induction of CRBN-mediated Mcl-1 degradation in human HeLa cells assessed as Mcl-1 level at 10 uM after 12 hrs by Western blot analysis. Format: cell-based.
For the next assay, the system named is NCI-H23. Kind of assay: Cytotoxicity against human H23 cells incubated for 24 hrs by CCK8 assay. Format: functional, cell-based. Put shortly:
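H23 cells seeded at 4 × 10^4 per mL in RPMI with 10% FBS, L-glutamine and pen/strep. Treated 24 h at various concentrations or with DMSO vehicle (0.05%). Viability read by CCK8 and normalized against cell-free background and untreated cultures; mean ± s.e.m., n=3.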

One may read the IC50 as the concentration that gives 50% inhibition. Read a high IC50 as a need for much substance.

The source made the active and inactive calls. The calls are words filed in the database; no cut-off is given here. Some results are limits rather than exact numbers.

Apoptosis regulator Bcl-2, sequence (P10415 whole entry, the tested form may be a part): as the sequence (P10415 whole entry, looked up) above
Induced myeloid leukemia cell differentiation protein Mcl-1, sequence (Q07820 whole entry, the tested form may be a part): as the sequence (Q07820 whole entry, looked up, the tested form may be a part) above

On to `O=C(CCCCCNc1cccc2c1C(=O)N(C1CCC(=O)NC1=O)C2=O)NCCCCCCNC(=O)CCCCC(=O)NCCN1C(=O)c2cccc3c(Sc4ccc(Br)cc4)ccc(c23)C1=O` (stereo not given), for which the fold change (FC) in [1] amounted to 0.9; in [3], 0.9; in assay [5], 1; in assay [6], 1. Further, the results for the IC50 in assay [2] and in assay [4] were 13.5 µM and 15.1 µM, respectively.
As to `COC(=O)CCCCC(=O)NCCN1C(=O)c2cccc3c(Sc4ccc(Br)cc4)ccc(c23)C1=O`, the IC50 in assay [2] came to 4.78 µM; in assay [4] it was 5.95 µM.
For `N#CC1=C(NCCC(=O)NCCCCCC(=O)NCCCCCCNc2cccc3c2C(=O)N(C2CCC(=O)NC2=O)C3=O)c2ccc(Sc3ccc(Br)cc3)c3cccc(c23)C1=O` (stereo not given), the fold change (FC) in assay [1] is 1; in assay [3] it was 1.5; in assay [5], 1.2; in [6] it was 1.1. In addition, the half-maximal inhibitory concentration (IC50) amounted to 11.6 µM in [2] and 16 µM in assay [4]. In addition, the result in [7] was inactive. Also, the Activity in assay [8] and in assay [9] was less than 20% in each case.
Regarding `N#CC1=C(NCCC(=O)NCCCCCCNc2cccc3c2C(=O)N(C2CCC(=O)NC2=O)C3=O)c2ccc(Sc3ccc(Br)cc3)c3cccc(c23)C1=O` (stereo not given), the fold change (FC) was 1.1 in [1], 0.8 in assay [3], 0.9 in assay [5] and 1 in [6]. Further, the outcome in assay [10] and in assay [11] was inactive. In addition, the IC50 was found to be 1.94 µM in assay [2] and 7.65 µM in assay [4]. Also, the Activity in [8] and in [9] was less than 20% throughout.
Take `N#CC1=C(NCCC(=O)NCCNc2cccc3c2C(=O)N(C2CCC(=O)NC2=O)C3=O)c2ccc(Sc3ccc(Br)cc3)c3cccc(c23)C1=O` (stereo not given): the fold change (FC) in assay [1], in assay [3], in assay [5] and in assay [6] was 1 in each case. For the same compound, the figures for the concentration for half-maximal inhibition (IC50) in [2] and in [4] were 10.5 µM and 10.6 µM, respectively. The Activity in [8] and in assay [9] was less than 20% each time.
In the case of `N#CC1=C(C#N)c2ccc(Sc3ccc(Br)cc3)c3cccc(c23)C1=O`, the fold change (FC) in [1] and in [3] was 1 in each case. For the same compound, the results for the IC50 in assay [2] and in [4] were 2.31 µM and 2.03 µM, respectively. Besides, the outcome in [12], in assay [8], in assay [13] and in assay [9] was inactive.
As for `Cc1nn(C)c(COc2ccc(N3CCN(S(=O)(=O)N(C)C)CC3)cc2)c1-c1cccc2c(CCCOc3cccc4ccccc34)c(C(=O)O)n(CCN3CCOCC3)c12`, in the assay with NCI-H23, the result was Active.
Turning to `O=C(CCCCC(=O)NCCN1C(=O)c2cccc3c(Sc4ccc(Br)cc4)ccc(c23)C1=O)NCCCCNc1cccc2c1C(=O)N(C1CCC(=O)NC1=O)C2=O` (stereo not given), the fold change (FC) in assay [1] was found to be 1; in assay [3], 0.9; in [5], 1; in assay [6], 1. Further, the values for the IC50 in assay [2] and in assay [4] were 10 µM and 1.51 µM, respectively.
In the case of `N#CC1=C(NCCC(=O)NCCOCCOCCNc2cccc3c2C(=O)N(C2CCC(=O)NC2=O)C3=O)c2ccc(Sc3ccc(Br)cc3)c3cccc(c23)C1=O` (stereo not given), the fold change (FC) amounted to 1 in [1], 2.2 in assay [3], 1.8 in [5] and 1 in [6]. The half-maximal inhibitory concentration (IC50) in assay [2] was 2.24 µM; in assay [4], 2.29 µM. Besides, the result in assay [7] was inactive. Moreover, the Activity in assay [8] and in [9] was less than 20% each time.
As for `N#CC1=C(NCCC(=O)NCCCCNc2cccc3c2C(=O)N(C2CCC(=O)NC2=O)C3=O)c2ccc(Sc3ccc(Br)cc3)c3cccc(c23)C1=O` (stereo not given), the fold change (FC) was found to be 1 in assay [1], 0.8 in [3], 0.9 in [5] and 1 in [6]. The half-inhibitory concentration (IC50) in assay [2] came to 9.71 µM; in assay [4], 9.95 µM. Moreover, the Activity in [8] and in [9] was less than 20% in each case.
For the compound `O=C(CCCCC(=O)NCCN1C(=O)c2cccc3c(Sc4ccc(Br)cc4)ccc(c23)C1=O)NCCCCCCCCNc1cccc2c1C(=O)N(C1CCC(=O)NC1=O)C2=O` (stereo not given), the fold change (FC) in [1] stood at 0.9; in [3] it was 1; in assay [5] it was 1; in assay [6] it was 0.9. The half-maximal inhibitory concentration (IC50) in assay [2] was 7.66 µM; in assay [4] it was 5.4 µM.
In the case of `CC(C)(C)c1ccc(C(=O)NCCN2C(=O)c3cccc4c(Sc5ccc(Br)cc5)ccc(c34)C2=O)cc1`, the fold change (FC) in assay [1] and in [3] was 1 throughout. The IC50 was found to be 3.18 µM in [2] and 4.45 µM in [4]. Further, the outcome in assay [12], in assay [8], in [13] and in assay [9] was inactive. In addition, the outcome in the assay on NCI-H23 was Active.
In the case of `O=C(CCCCC(=O)NCCN1C(=O)c2cccc3c(Sc4ccc(Br)cc4)ccc(c23)C1=O)NCCNc1cccc2c1C(=O)N(C1CCC(=O)NC1=O)C2=O` (stereo not given), the fold change (FC) in [1], in [3], in assay [5] and in [6] was 1 in each case. In addition, the half-maximal inhibitory concentration (IC50) in assay [2] worked out at 15.2 µM; in assay [4] it was 7.89 µM.
As for `COC(=O)CCNC1=C(C#N)C(=O)c2cccc3c(Sc4ccc(Br)cc4)ccc1c23`, the half-inhibitory concentration (IC50) came to 4.52 µM in assay [2] and 3.46 µM in assay [4].
